In PMC7941214 (Journal of medicinal chemistry, 2019):
Several values for one entry are separate records, joined by “and”; a condition that tells them apart may be missing. Equal entries are not always repeated.

How the values were obtained:
S. aureus JE2 (USA300) = experiment: Broth microdilution MIC/MBC, S. aureus; assay type: cell-based, Staphylococcus aureus; settings: for MIC S. aureus JE2 (USA300): value before the parentheses, two values = two repeats; for MBC S. aureus JE2 (USA300): value in parentheses
Outline: (§1)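 CLSI broth microdilution in cation-adjusted Mueller–Hinton broth. Log-phase cultures were diluted to 7.5 × 10^5 CFU/mL, then mixed 1:1 with 2-fold serial dilutions of gold complexes from DMSO or water stocks, in triplicate, and held 37 °C, 18 h, static. MIC: lowest concentration giving >90% inhibition by OD600 against medium-only and bacteria-only wells. […] E. coli ATCC 25922 quality control was checked each run with ciprofloxacin and […].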

A549 cells = experiment: Cytotoxicity assay; assay type: cell-based, human; settings: for IC50: read-out: IC50 against A549 cells, means ± SEM from two independent experiments
P. aeruginosa NCTC 13437 = experiment: Broth microdilution MIC/MBC, P. aeruginosa; assay type: cell-based, Pseudomonas aeruginosa; settings: for MIC P. aeruginosa NCTC 13437: value before the parentheses, two values = two repeats; for MBC P. aeruginosa NCTC 13437: value in parentheses
Outline: as §1

E. coli ATCC 25922 = experiment: Broth microdilution MIC/MBC, E. coli; assay type: cell-based, Escherichia coli; settings: for MIC E. coli ATCC 25922: value before the parentheses, two values = two repeats; for MBC E. coli ATCC 25922: value in parentheses
Outline: as §1

E. faecium ATCC 700221 = experiment: Broth microdilution MIC/MBC, E. faecium; assay type: cell-based, Enterococcus faecium; settings: for MBC E. faecium ATCC 700221: value in parentheses; for MIC E. faecium ATCC 700221: value before the parentheses, two values = two repeats
Outline: as §1

rat = settings: cited from earlier work
[1] = system: K. pneumoniae ATCC 700603; experiment: Broth microdilution MIC/MBC, K. pneumoniae; assay type: cell-based, Klebsiella pneumoniae; settings: for MIC K. pneumoniae ATCC 700603: value before the parentheses, two values = two repeats; for MBC K. pneumoniae ATCC 700603: value in parentheses; for fold enhancement of activity over auranofin, K. pneumoniae: vs auranofin
Outline: as §1

Log P determination = settings: n-octanol/water, Au by FAAS
E. cloacae NCTC 13405 = experiment: Broth microdilution MIC/MBC, E. cloacae; assay type: cell-based, Enterobacter cloacae; settings: for MIC E. cloacae NCTC 13405: value before the parentheses, two values = two repeats; for MBC E. cloacae NCTC 13405: value in parentheses; for fold enhancement of activity over auranofin, E. cloacae: vs auranofin
Outline: as §1

A. baumannii NCTC 13420 = experiment: Broth microdilution MIC/MBC, A. baumannii; assay type: cell-based, Acinetobacter baumannii; settings: for MIC A. baumannii NCTC 13420: value before the parentheses, two values = two repeats; for MBC A. baumannii NCTC 13420: value in parentheses
all strains = experiment: Broth microdilution, all strains taken together; assay type: cell-based; settings: vs auranofin
Gram-negative strains = experiment: Broth microdilution, Gram-negative strains taken together; assay type: cell-based; settings: vs auranofin

Structure (SMILES) | MIC S. aureus JE2 (USA300) (S. aureus JE2 (USA300)) | MBC S. aureus JE2 (USA300) (S. aureus JE2 (USA300)) | IC50 (A549 cells) | MIC P. aeruginosa NCTC 13437 (P. aeruginosa NCTC 13437) | MBC P. aeruginosa NCTC 13437 (P. aeruginosa NCTC 13437) | MIC E. coli ATCC 25922 (E. coli ATCC 25922) | MBC E. coli ATCC 25922 (E. coli ATCC 25922) | MBC E. faecium ATCC 700221 (E. faecium ATCC 700221) | rat acute oral LD50 (rat) | MIC K. pneumoniae ATCC 700603 [1] | MBC K. pneumoniae ATCC 700603 [1] | log P (Log P determination) | MIC E. cloacae NCTC 13405 (E. cloacae NCTC 13405) | MBC E. cloacae NCTC 13405 (E. cloacae NCTC 13405) | MIC A. baumannii NCTC 13420 (A. baumannii NCTC 13420) | MBC A. baumannii NCTC 13420 (A. baumannii NCTC 13420) | MIC E. faecium ATCC 700221 (E. faecium ATCC 700221) | fold enhancement of activity over auranofin, K. pneumoniae [1] | fold enhancement of activity over auranofin, E. cloacae (E. cloacae NCTC 13405) | further results
CC[PH](CC)(CC)[Au][S][C@@H]1O[C@H](COC(C)=O)[C@@H](OC(C)=O)[C@H](OC(C)=O)[C@H]1OC(C)=O [Compound 1, (2,3,4,6-Tetra-O-acetyl-1-thio-β-D-glucopyranosato)-(triethylphosphine) Gold(I), reference compound] | 0.04 µM | 0.09 µM | 11.3 ± 1.9 µM | 377 µM | 377 µM | 24 µM | 24 µM | 0.4 µM | 265 mg/kg | 377 µM | 377 µM | 0.56 | 189 µM | 189 µM | 47 µM | 47 µM | – | – | – | MBC S. aureus (S. aureus JE2 (USA300); Table S1): 0.06 µg/mL; MIC S. aureus (S. aureus JE2 (USA300); Table S1): 0.03 µg/mL; MBC E. coli (E. coli ATCC 25922; MIC/MBC): 16 µg/mL; MIC E. coli (E. coli ATCC 25922; MIC/MBC): 16 µg/mL; MBC E. faecium (E. faecium ATCC 700221; Table S1): 0.25 µg/mL; MIC E. faecium (E. faecium ATCC 700221; Table S1): 0.12 µg/mL; MIC K. pneumoniae ATCC 700603 ([1]; listed as Auranofin): 377 µM; MBC K. pneumoniae ATCC 700603 ([1]; listed as Auranofin): 377 µM; MBC A. baumannii (A. baumannii NCTC 13420; MIC/MBC): 32 µg/mL; MIC A. baumannii (A. baumannii NCTC 13420; MIC/MBC): 32 µg/mL; MIC A. baumannii NCTC 13420 (A. baumannii NCTC 13420; listed as Auranofin): 47 µM; MBC A. baumannii NCTC 13420 (A. baumannii NCTC 13420; listed as Auranofin): 47 µM
CC[PH](CC)(CC)[Au][S]c1ccc(N)cc1 [Compound 17, (4-Aminobenzenethiolato)(triethylphosphine) Gold(I)] | – | 0.07 µM | – | 146 µM | 146 µM | 9 µM | 9 µM | 0.1 µM | – | 36 µM | 36 µM | 1.36 | 36 µM | 36 µM | 18 µM | 18 µM | 0.02 µM | 10 | – | fold enhancement of activity over auranofin, all strains (all strains): up to 10; fold enhancement of activity over auranofin, E. faecium (E. faecium ATCC 700221; vs auranofin): more than 7
CC[P+](CC)(CC)[Au-][S]CCO [Compound 21, (2-Mercaptoethanolato)(triethylphosphine) Gold(I)] | 0.03 µM | 0.03 µM | – | 41 µM | 41 µM | 10 µM | 10 µM | 0.6 µM | – | 20 µM | 20 µM | 1.19 | 5 µM and 10 µM | 82 µM | 10 µM | 82 µM | 0.2 µM and 0.3 µM | 19 | 19 | fold enhancement of activity over auranofin, Gram-negative strains (Gram-negative strains): 5–19; cytotoxicity relative to auranofin (times less toxic) (A549 cells; A549 cells, vs auranofin): 1.6; fold enhancement of activity over auranofin, P. aeruginosa (P. aeruginosa NCTC 13437; vs auranofin): 9
CCP(CC)CC.[Au+].[Cl-] [Compound 25, (Triethylphosphine)gold Chloride] | – | 0.2 µM | – | 92 µM | 183 µM | 23 µM | 23 µM | 0.7 µM | 79.0 mg/kg | 46 µM | 46 µM | 1.74 | 23 µM | 23 µM | – | 23 µM | – | – | – | –
CC(=O)OCC1O[C@@H]([S][Au-][P+](C)(C)C)C(OC(C)=O)[C@@H](OC(C)=O)[C@@H]1OC(C)=O (stereo partly drawn) [Compound 31, (2,3,4,6-Tetra-O-acetyl-1-thio-β-D-glucopyranosato)-(trimethylphosphine) Gold(I)] | 0.1 µM | 0.2 µM | 20.6 ± 3.6 µM | 101 µM | 101 µM | 6 µM | 6 µM | 0.8 µM | – | 13 µM | 13 µM | 0.35 | 3.1 µM and 3 µM | 3.1 µM and 3 µM | – | 101 µM | 0.2 µM and 0.4 µM | 30 | 60 and 61 | –
C[PH](C)(C)[Au][S]CCO [Compound 40, (2-Mercaptoethanolato)(trimethylphosphine) Gold(I)] | 0.3 µM | 0.7 µM | 35.1 ± 8.9 µM | – | 91 µM | – | 11 µM | 0.3 µM | – | 11 µM | 23 µM | −0.15 | 2.9 µM and 3 µM | 3 µM | 5.7 µM and 6 µM and 3 µM | 23 µM | 0.3 µM | 34 | 65 | MIC K. pneumoniae [1]: 11 μ/mL
